Positions count from the first letter of the chain named. Where “and” joins values, the source holds several entries; their conditions need not be identical. Equal values may be shown once. Calls of active or inactive are those of the source. No cut-off for these calls is given here.
Assays:
[1] = molecular target: T1, Vitamin D3 receptor (Homo sapiens) (UniProt P11473); assay: Agonist activity at human full length VDR W282R mutant expressed in COS7 cells after 24 rs by luciferase reporter gene assay; assay type: cell-based; settings: COS-7
T1 sequence (whole entry): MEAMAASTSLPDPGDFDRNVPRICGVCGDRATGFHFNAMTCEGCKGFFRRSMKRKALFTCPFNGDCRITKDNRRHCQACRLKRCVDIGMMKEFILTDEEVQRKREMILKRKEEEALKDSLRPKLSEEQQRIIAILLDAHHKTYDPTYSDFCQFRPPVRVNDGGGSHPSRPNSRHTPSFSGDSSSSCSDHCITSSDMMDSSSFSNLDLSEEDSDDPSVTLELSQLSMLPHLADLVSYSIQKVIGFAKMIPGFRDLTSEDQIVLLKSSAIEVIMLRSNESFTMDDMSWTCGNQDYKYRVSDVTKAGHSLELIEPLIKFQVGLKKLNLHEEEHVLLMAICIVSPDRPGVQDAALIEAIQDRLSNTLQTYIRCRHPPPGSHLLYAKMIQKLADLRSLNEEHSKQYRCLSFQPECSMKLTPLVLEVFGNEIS
Method in brief: (§1)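 COS-7 cells grown in DMEM with 5% FCS, seeded at 2 × 10^4 per well. After 24 h, lipofected with mutant full-length hVDR expression plasmid, SPPx3-TK-Luc reporter (three mouse osteopontin VDRE copies) and sea pansy luciferase internal control. Medium changed after 4 h to 5% charcoal-treated FCS. Next day, ligand or ethanol vehicle added for 24 h. Lysate firefly luciferase normalized to the internal control. Triplicate.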

[2] = system: T2, Vitamin D3 receptor (Homo sapiens), P11473 [R274L]; assay: Agonist activity at human full length VDR R274L mutant expressed in COS7 cells after 24 rs by luciferase reporter gene assay; assay type: cell-based; settings: COS-7; method in brief: as §1
T2 sequence (whole entry): T1 sequence (whole entry) with R274L

[3] = system: T2, Vitamin D3 receptor (Homo sapiens), P11473 [R274L]; assay: Transactivation of human full length VDR R274L mutant expressed in COS7 cells after 24 rs by luciferase reporter gene assay relative to 1,25(OH)2D3; assay type: cell-based; settings: COS-7; method in brief: as §1
[4] = molecular target: T3, Vitamin D3 receptor (Rattus norvegicus) (UniProt P13053); settings: 5 mM
T3 sequence (whole entry): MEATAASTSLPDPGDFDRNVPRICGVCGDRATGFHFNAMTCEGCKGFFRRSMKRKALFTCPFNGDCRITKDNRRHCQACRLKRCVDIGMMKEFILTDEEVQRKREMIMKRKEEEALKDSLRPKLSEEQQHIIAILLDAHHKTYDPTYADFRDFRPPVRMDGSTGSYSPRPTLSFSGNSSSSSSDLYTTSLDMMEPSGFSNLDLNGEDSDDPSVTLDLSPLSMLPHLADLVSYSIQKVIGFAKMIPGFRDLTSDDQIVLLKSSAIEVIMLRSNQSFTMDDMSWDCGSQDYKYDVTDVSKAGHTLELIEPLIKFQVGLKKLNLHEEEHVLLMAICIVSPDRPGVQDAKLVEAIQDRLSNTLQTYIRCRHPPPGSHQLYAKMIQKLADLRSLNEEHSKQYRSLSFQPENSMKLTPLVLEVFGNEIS

[5] = system: T4, Vitamin D3 receptor (Rattus norvegicus), P13053 [W282R]; settings: 5 mM
T4 sequence (whole entry): T3 sequence (whole entry) with W282R

[6] = system: T5, Vitamin D3 receptor (Rattus norvegicus), P13053 [R270L]; settings: 5 mM
T5 sequence (whole entry): T3 sequence (whole entry) with R270L

Activity [1] | Activity [2] | SMILES | further results
inactive |  | CCCC[C@@H]1CC[C@]2(C)[C@@H]([C@H](C)CCCC(C)(C)O)CC[C@H]2/C1=C/C=C1C[C@@H](O)C[C@H](O)C1 | 
 | inactive | C[C@H](CCCC(C)(C)O)[C@H]1CC[C@H]2/C(=C/C=C3/C[C@@H](O)[C@@](C)(O)[C@H](OCCO)C3)CCC[C@]12C | 
 | Active | C[C@H](CCCC(C)(C)O)[C@H]1CC[C@H]2/C(=C/C=C3/C[C@@H](O)C[C@H](OCCO)C3)CCC[C@]12C | 
inactive |  | C=CC[C@@H]1CC[C@]2(C)[C@@H]([C@H](C)CCCC(C)(C)O)CC[C@H]2/C1=C/C=C1C[C@@H](O)C(=CCO)[C@H](O)C1 | 
 | inactive | C[C@H](CCCC(C)(C)O)[C@H]1CC[C@H]2/C(=C/C=C3/C[C@@H](O)[C@@](C)(O)[C@H](OCCCCO)C3)CCC[C@]12C | 
 |  | CCC(O)(CC)CS[C@@H](C)C1=CC[C@H]2/C(=C/C=C3C[C@@H](O)C(=CCO)[C@H](O)C3)CCC[C@]12C | fold change (FC) [3]: 130 and 46
 | Active | C[C@H](CCCC(C)(C)O)[C@H]1CC[C@H]2/C(=C/C=C3/C[C@@H](O)C[C@H](OCCCCO)C3)CCC[C@]12C | 
 | inactive | C[C@H](CCCC(C)(C)O)[C@H]1CC[C@H]2/C(=C/C=C3/C[C@@H](O)[C@@](C)(O)[C@H](OCCCO)C3)CCC[C@]12C | 
 |  | C=C1/C(=C\C=C2/CCC[C@]3(C)[C@@H]([C@H](C)CCCC(C)(C)O)CC[C@@H]23)C[C@@H](O)C[C@@H]1O | ΔTm [4]: 8.4 °C; ΔTm [5]: 0.1 °C; ΔTm [6]: 2.5 °C
inactive |  | C[C@H](CCCC(C)(C)O)[C@H]1CC[C@H]2/C(=C/C=C3C[C@@H](O)C(=CCO)[C@H](O)C3)[C@H](CCCO)CC[C@]12C | 

Source: ChEMBL document CHEMBL2424653, “Crystal structures of hereditary vitamin D-resistant rickets-associated vitamin D receptor mutants R270L and W282R bound to 1,25-dihydroxyvitamin D3 and synthetic ligands” (J Med Chem, 2013)
